Publication PMC4216208 (Journal of Medicinal Chemistry, 2014)

Assays:
C. elegans [1] = assay: Metabolism of closantel in C. elegans; assay type: in vitro ADME, Caenorhabditis elegans
HEK 293T/17 cells = assay: Mitochondrial-uncoupling assay; assay type: cell-based, human; details: 50 μM compound, TMRE staining
Summary of the method: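 HEK 293T/17 cells were trypsinised and suspended at 1−2 × 10^6 cells/mL in DMEM with 10% FBS, then given test compound (50 μM) or DMSO for 30 min at 37 °C. TMRE (~450 nM final) was added for 30 min in the dark at 37 °C. Cells were washed twice in 0.2% BSA/PBS, resuspended, and read by plate fluorescence (em 575 nm). Unstained and DMSO controls were included; mean ± sd, n = 3.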

O. volvulus L3 larvae = details: 100 μM; cited from earlier work
C. elegans [2] = assay: Bioaccumulation in C. elegans; assay type: in vitro ADME, Caenorhabditis elegans; details: late-stage L4 worms, 10 μM (2 nmol/mg worm), 6 h, LC-MS of homogenates
Summary of the method: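 Synchronised C. elegans grown to late L4 on E. coli OP50 at 25 °C for 40 h, water-washed, and suspended in M9 at ~5−10 worms/μL. Dosed at 10 μM final (~2 nmol/mg worm) from DMSO stock, 6 or 12 h at rt. Washed in 0.1% SDS then water, frozen, lyophilised, weighed, extracted into cold MeOH/MeCN with internal standard. Quantified by LC-ESI-MS against blank-worm calibration; mean ± sd, n = 3.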

Cc1cc(C(C#N)c2ccc(Cl)cc2)c(Cl)cc1NC(=O)c1cc(I)cc(I)c1O (centres unmarked) [Compound 1, closantel]
sulfation, glycosylation and glucuronidation of the salicylate moiety in C. elegans homogenates (C. elegans [1]): not observed | primary metabolic pathway in C. elegans (C. elegans [1]; minor pathway, forms two monoiodoclosantel isomers): reductive deiodination | mitochondrial-uncoupling (protonophoric) activity (HEK 293T/17 cells): mitochondrial-uncoupling activity | effect on molting of O. volvulus L3 to L4 larvae (O. volvulus L3 larvae): inhibit the molting | accumulation in C. elegans (in words) (C. elegans [2]): accumulated in C. elegans
